This note sets out measurements from publication PMC10751876 (Current research in chemical biology, 2023).

Data set [1] has as its target T1, TbBdf2 (Trypanosoma brucei brucei, UniProt Q38AM1).
T1 sequence (Q38AM1 9-123): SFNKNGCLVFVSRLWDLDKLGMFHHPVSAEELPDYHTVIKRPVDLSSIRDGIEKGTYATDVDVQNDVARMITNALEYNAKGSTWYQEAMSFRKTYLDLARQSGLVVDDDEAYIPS
Description: SPR binding to TbBdf2. More on the design: species or system T. brucei. The following applies: for Rmax: SPR fit, (locked) = as printed; for Kd: read-out: SPR KD, duplicate, standard error. The method, boiled down:
(§1)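 Purified His6-tagged bromodomain protein was labelled with DBCO-PEG4-NHS ester (3-fold molar excess, 2 h, room temperature), quenched with ethanolamine, and coupled to an azide chip at pH 4.0 (~6000 RU). Run in duplicate, standard error.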

For data set [2], the system named is bloodstream T. brucei parasites. Put plainly: Growth inhibition of bloodstream parasites. In kind it is cell-based. As to conditions: Trypanosoma brucei, 48 h, read-out: GEC50 growth inhibition. The method in brief: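 Lister 427 L224 bloodstream parasites were plated at 10,000 cells/ml in HMI-9 across a compound concentration series and grown 48 h at 37 °C, 5% CO2. Cells were then stained with 5 μM Sytox Orange for 15 min at 37 °C and counted by fixed-volume flow cytometry in a live/Sytox-negative gate. Dose-response metrics came from growth-rate-inhibition analysis (GRMetric).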

The subject of another data set is T. brucei parasites. Put plainly: Percent of live cells by forward and side scatter gating. The class given is cell-based. As to conditions: flow cytometry live gate. The method, boiled down:
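Lister 427 L224 bloodstream parasites were cultured in HMI-9 at 37 °C, 5% CO2 and treated 48 h or 72 h at set concentrations, with DMSO controls. Viability is the percentage of cells falling in a live gate set on forward and side scatter by flow cytometry.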
(In flow cytometry, cells or beads pass a laser one at a time.)

The target of data set [3] is T2, hBRD4 (Homo sapiens, UniProt O60885). Description: ITC binding to hBRD4.
Data set [4] deals with T1, TbBdf2. Put plainly: ITC binding to TbBdf2. As to conditions: 15 °C; n set to 1.0; single experiment, error of the fit. The arrangement: species or system T. brucei. The method in brief: (§2)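 ITC at 15 °C. His6-tagged bromodomain protein was dialysed against 20 mM HEPES pH 7.5, 150 mM NaCl, 0.5 mM TCEP, 1% DMSO. Typically 2.0 mM protein was injected in 2–3 μL increments into 200 μM ligand in the cell. Baseline-corrected isotherms were fitted. Each titration was run at least twice; reported values come from single experiments with fit error.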

The target of data set [5] is T3, TbBdf3 (Trypanosoma brucei brucei, UniProt Q383S2).
T3 sequence (Q383S2 1-221): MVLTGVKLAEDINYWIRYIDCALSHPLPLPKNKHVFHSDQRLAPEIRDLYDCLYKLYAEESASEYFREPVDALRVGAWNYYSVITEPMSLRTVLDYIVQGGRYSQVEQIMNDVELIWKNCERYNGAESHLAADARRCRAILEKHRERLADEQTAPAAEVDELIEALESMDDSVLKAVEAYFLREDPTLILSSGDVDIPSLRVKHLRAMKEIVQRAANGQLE
Put plainly: ITC binding to TbBdf3. More on the design: species or system T. brucei. The method, boiled down:
as §2

For data set [6], the target named is T2, hBRD4. Description: SPR binding to hBRD4. The following applies: for Rmax: hBRD4, SPR fit, (locked) = as printed.
In data set [7] the target is T3, TbBdf3. Description: SPR binding to TbBdf3. The arrangement: species or system T. brucei. The following applies: for Rmax: TbBdf3, SPR fit, (locked) = as printed. The method, boiled down: as §1
In general terms: In SPR one partner is held on a chip, and binding of the other changes the refractive index at the surface.

Data set [8] concerns EP1/GFP reporter parasites. Description: EP1/GFP reporter flow cytometry in bloodstream parasites. As to conditions: for EP1/GFP mean fluorescence intensity: 3 days. The class given is cell-based, T. brucei. The method in brief: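 Bloodstream Lister 427 L224 T. brucei (VSG3/BES7-NeoR, VSG2/BES1-PuroR) carrying an EP1/GFP reporter construct, grown in HMI-9 at 37 °C, 5% CO2. Parasites were treated 2 or 3 days, with DMSO as vehicle control. GFP mean fluorescence intensity was read by flow cytometry. Three biological replicates, SD shown; two-tailed unpaired t-test against DMSO.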

A short description of data set [9]: Solubility at ITC ligand concentration. As to conditions: at 200 μM, ITC assay. The class given is physicochemical.
For data set [10], the system named is bloodstream T. brucei parasites (procyclin protein). Description: Procyclin surface protein expression, anti-EP1 flow cytometry. The class given is cell-based. As to conditions: negative control, 3 days.

For the compound `COc1cc2c(N[C@H](C)c3ccccn3)c(C(=O)NCCCCCCN)cnc2cc1-c1c(C)noc1C` [AP-08-188, N-(6-Aminohexyl)-7-(3,5-dimethylisoxazol-4-yl)-6-methoxy-4-((R)-1-(pyridin-2-yl)ethylamino)quinoline-3-carboxamide], the figures for the Rmax at TbBdf2 [1], on hBRD4 [6] and at TbBdf3 [7] were 85 ± 35 RU, 135 ± 27 RU and 143 ± 51 RU, respectively. Further, the Kd (as a rule, the constant that tells how readily two partners part at equilibrium) at TbBdf2 [1] came out at 45 ± 31 µM; on hBRD4 [3] it was 0.68 ± 0.15 µM; on TbBdf3 [5] it was 87 ± 21 µM; on hBRD4 [6], 0.29 ± 0.17 µM; on TbBdf3 [7], 30 ± 21 µM. For the same compound, the EC50 in data set [2] came out at 1.74 ± 0.044 µM. The “percentage of live cells compared to DMSO controls” value in the data set with T. brucei parasites is on record as “significantly lower”. The “TbBdf2, ITC KD” value on TbBdf2 [4] is listed as “No binding”. For the same compound, the “SPR binding to TbBdf3” value on TbBdf3 [7] is “weak binding”. Also, the “EP1/GFP mean fluorescence intensity” value in data set [8] (5 μM) is recorded as “highest”.
For `COCCOCCOCCOC(=O)c1ccc(-c2cc3ncc4[nH]c(=O)n([C@H](C)c5ccccn5)c4c3cc2OC)cc1` [AP-09-191, (R)-2-(2-(2-Methoxyethoxy)ethoxy)ethyl 4-(8-methoxy-2-oxo-1-(1-(pyridin-2-yl)ethyl)-2,3-dihydro-1H-imidazo[4,5-c]quinolin-7-yl)benzoate], the Rmax on TbBdf2 [1], on hBRD4 [6] and at TbBdf3 [7] was 200 (locked) RU each time. The Kd at TbBdf2 [1] is 44 ± 31 µM; on TbBdf3 [5] it was 22 ± 11 µM; on hBRD4 [6], 60 ± 26 µM; on TbBdf3 [7], 56 ± 31 µM. The “hBRD4, ITC KD” value at hBRD4 [3] (15 °C, n set to 1.0, single experiment, error of the fit) was “No binding”. Besides, the “EP1/GFP mean fluorescence intensity” value in data set [8] (20 μM) is “increased mean fluorescence intensity of GFP”.
For `COc1cc2c(cc1-c1ccc(C(=O)NCCCCCCCCNC(=O)OC(C)(C)C)cc1)ncc1[nH]c(=O)n([C@H](C)c3ccccn3)c12` [AP-09-008, (R)-tert-Butyl 8-(4-(8-methoxy-2-oxo-1-(1-(pyridin-2-yl)ethyl)-2,3-dihydro-1H-imidazo[4,5-c]quinolin-7-yl)benzamido)octylcarbamate], the Rmax on TbBdf2 [1] stood at 27.1 ± 1.2 RU; on hBRD4 [6], 14.2 ± 1.8 RU; on TbBdf3 [7], 36.9 ± 1.9 RU. For the same compound, the Kd at TbBdf2 [1] was found to be 1.68 ± 0.34 µM; on hBRD4 [6], 6.1 ± 3.6 µM; at TbBdf3 [7], 1.43 ± 0.32 µM. The EC50 in data set [2] was 1.27 ± 0.046 µM. In addition, in the data set with T. brucei parasites, the “percentage of live cells compared to DMSO controls” value is reported as “significantly lower”. Moreover, the “EP1/GFP mean fluorescence intensity” value in data set [8] (5 μM) is listed as “strong increase”. Also, the “solubility” value in data set [9] was “insolubility”.
For `NCCCCCCNC(=O)c1ccccc1.O=C(O)C(F)(F)F` [AP-08-190, N-(6-aminohexyl)benzamide 2,2,2-trifluoroacetate], the “procyclin surface expression” value in data set [10] was “Neither DMSO nor the control compound AP-08-190 increased procyclin surface expression”. Moreover, in data set [8] (20 μM), the “fold change in EP1/GFP mean fluorescence intensity compared to DMSO” value is listed as 1.2 fold.
